Bioassay records (PubChem)
Most compounds without a hit are left out; they make up all but 2.2% or so of the library.
SIRT5 block: sirtuin-5 (human) deacylase inhibition. Q9NXA8. AID 652115. 330,000 compounds, 1.1% hits. Purified SirT5, succinyl-peptide AMC, trypsin-coupled fluorescence. inhibition, % at 15 µM; in the data active = inhibition above about 15%
Target sequence (Q9NXA8 whole entry, looked up): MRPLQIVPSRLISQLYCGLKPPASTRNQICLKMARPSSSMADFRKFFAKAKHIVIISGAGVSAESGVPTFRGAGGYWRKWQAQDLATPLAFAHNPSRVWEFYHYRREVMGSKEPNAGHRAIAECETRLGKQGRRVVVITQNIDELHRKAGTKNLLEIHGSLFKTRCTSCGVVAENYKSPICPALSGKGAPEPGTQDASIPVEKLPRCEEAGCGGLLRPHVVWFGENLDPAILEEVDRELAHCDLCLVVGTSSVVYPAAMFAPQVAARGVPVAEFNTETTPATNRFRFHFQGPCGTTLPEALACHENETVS
FGF22 binding: shifts melting point of recombinant human FGF22. 340,000 compounds, 1.5% hits. Q9HCT0. recombinant FGF22 thermal shift, SYPRO orange fluorescence; percent of sucrose octasulfate shift, DMSO zero. AID 651658. activity (Tm shift, normalised), % at 9.99 µM;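 active = mean Tm shift, scaled 0 neutral to 100 positive control, at about 1.3% or above, every replicate too, limit read from the data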
Target sequence (Q9HCT0 whole entry, looked up): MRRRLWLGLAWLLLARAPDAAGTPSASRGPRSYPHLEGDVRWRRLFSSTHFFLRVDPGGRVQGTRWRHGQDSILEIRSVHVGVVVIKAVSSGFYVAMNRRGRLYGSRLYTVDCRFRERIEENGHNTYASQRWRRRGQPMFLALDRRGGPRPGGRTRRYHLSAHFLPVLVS
FN deposition inh: fibronectin deposition inhibition. AH1F fibroblasts, Alexa488-fibronectin deposition fluorescence, overnight. inhibition, % at 12.6 µM. 350,000 compounds, 0.086% hits;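 active = mean inhibition across replicates of 30% or more, regardless of how many single replicates reach that level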
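Assay system: AH1F fibroblast monolayer, labelled fibronectin deposition. Amount: 10000 cells per well. Also added: labelled fibronectin 24 nM. Compound: single-point pinned compound. Incubation: cell attachment 1 h, compound and FN exposure overnight. Detection: fluorescence after three HBSS washes, excitation 485 nm, emission 525 nm. Read-out: inhibition of fibronectin deposition signal.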
PGC1a acetyl inh: PGC1a acetylation modulation, inhibitor mode; U2OS PGC1a acetylation, AlphaScreen anti-acetyl-lysine; with virally co-expressed GCN5 acetyltransferase; inhibition, % at 15.6 µM; 350,000 compounds, 0.17% hits; AID 651687;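 active = every replicate shows inhibition of at least 40%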
ERAP1 HTS inh: inhibitors of human ERAP1 aminopeptidase. recombinant ERAP1, Leu-AMC fluorescence, 60 min. Q9NZ08. inhibition, % at 10.7 µM. 340,000 compounds, 0.15% hits. AID 652197;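 active = mean replicate inhibition of at least 30%, or all replicates individually reaching that 30% level; inactive = mean below 30% and not every replicate reaching it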
A number is an active result; n = inactive; x = not tested or not shown; ! = not active in a repeat.

SMILES | SIRT5 block | FGF22 binding | FN deposition inh | PGC1a acetyl inh | ERAP1 HTS inh
O=C(c1ccccc1)C(CCC(CN1CCOCC1)C(=O)c1ccccc1)CN1CCOCC1 (stereo not given) | x | x | x | n | x
C[C@H]1CN([C@@H](C)CO)C(=O)c2c(c3ccccc3n2C)-c2ccccc2CO[C@@H]1CN(C)Cc1ccc2c(c1)OCO2 | 19 | x | n | x | n
CC=Cc1ccc2n(c1=O)C[C@H]1[C@H](CO)[C@@H](C(=O)NCCC)N(CC3CCCC3)[C@@H]21 (mixture of isomers) | n | n | x | n | n
COc1ccc(NC(=O)Nc2ccc3c(c2)C(=O)N([C@@H](C)CO)C[C@H](C)[C@H](CN(C)C(=O)Nc2c(C)noc2C)O3)cc1 | n | n | x | n | n
O=C(Nc1ccc([N+](=O)[O-])cc1)Nc1ccc2c(c1)OCCO2 | n | n | x | x | n
C[C@@H]1CN([C@@H](C)CO)C(=O)Cc2cc(NC(=O)Nc3ccc4c(c3)OCO4)ccc2O[C@H]1CN(C)Cc1ccc(C(=O)Nc2ccccc2N)cc1 | n | n | n | n | n
Cc1ccc2nsnc2c1NC(=O)c1ccc([N+](=O)[O-])cc1 | n | 43.5 | n | x | n
CCCCOc1ccc(CSCCN=C(N)N)cc1 | n | 43 | n | n | n
CCN(C(=O)CSc1nc2scc(-c3ccccc3)c2c(=O)n1N)C1CCS(=O)(=O)C1 (stereo not given) | 19.8 | n | n | n | n
CCOC(=O)c1c(NC(=O)CSc2ncccn2)sc2c1CCN(Cc1ccccc1)C2 | n | 43 | n | x | n
COc1ccc(-c2cc(C(=O)N3CCN(c4cccc(C)c4C)CC3)c3ccccc3n2)cc1OC | 21 | x | x | n | n
C[C@H]1CN([C@@H](C)CO)C(=O)Cc2cc(NC(=O)Cc3cn(C)c4ccccc34)ccc2O[C@H]1CN(C)C | n | n | n | n | n
O=C(Cc1ccccc1)NCC(=O)OCC(=O)c1ccccc1Cl | n | 112 | n | x | n
O=C(NCCc1ccc(Cl)cc1)c1ccc2nc[nH]c2c1 | n | 43.1 | x | n | n
COCC(=O)N1[C@H](C#N)[C@H](c2ccccc2-c2cccc(F)c2)[C@H]1CO | 24.2 | n | n | n | n
COc1ccccc1NC(=S)NCCc1ccc(S(N)(=O)=O)cc1 | n | 45.8 | n | n | n
Cc1ccc(S(=O)(=O)Nc2ccc3c(c2)C(=O)N([C@@H](C)CO)C[C@H](C)[C@@H](CN(C)C(=O)Nc2ccccc2)OCCCC[C@H](C)O3)cc1 | 17 | n | x | n | n
Cn1c(C(=O)NCCN2CCOCC2)cc2c(=O)n3ccccc3nc21 | n | n | n | x | n
CO[C@H]1CN(C)C(=O)c2ccc(NC(C)=O)cc2OC[C@H](C)N(C(=O)C2CCCCC2)C[C@@H]1C | n | n | n | x | n
Cc1ccc(S(=O)(=O)Nc2cccc3c2O[C@@H](CN(C)Cc2ccc4c(c2)OCO4)[C@@H](C)CN([C@H](C)CO)C3=O)cc1 | 15 | n | x | n | n
C[C@H](CO)N1C[C@H](C)[C@@H](CN(C)Cc2ccc(-c3ccccc3)cc2)Oc2c(NS(=O)(=O)c3ccccc3)cccc2C1=O | 16! | n | n | n | n
NNC(=O)Cn1c(-c2ccccc2)cc2ccccc21 | 21.2 | n | n | x | n
O=C(Cc1ccccc1)N[C@@H]1CC[C@@H](CC(=O)N2CCCCC2)O[C@@H]1CO | n | n | n | n | n
Cn1cnc(CCNC(=O)C[C@H]2CC[C@@H]3[C@H](COC[C@H](O)CN3C(=O)C3CCCC3)O2)c1 | 35.3! | n | n | n | n
CC(=O)Nc1cccc(NC(=O)CSc2nnc(NC(=O)c3ccco3)s2)c1 | n | 1.5 | n | n | n
SMILES | SIRT5 block | FGF22 binding | FN deposition inh | PGC1a acetyl inh | ERAP1 HTS inh
CCCCc1c(-c2cccc(F)c2)ncn1CCc1ccccc1OC | n | n | n | x | n
CC(C)CCN1CCN(Cc2cnc(-c3ccccc3)s2)CC1CCO (stereo not given) | n | n | n | n | n
COc1ccc(CN(C)C[C@@H]2Oc3ccc(NC(=O)NC(C)C)cc3CC(=O)N([C@H](C)CO)C[C@@H]2C)cc1 | n | n | x | n | n
COc1ccccc1NC(=O)c1ccc2c(c1)nnn2C | n | 44 | n | x | n
CN1C[C@@H]2[C@H](c3ccccc31)[C@@H](CO)N2C(=O)C1CC1 | n | n | n | n | n
Cc1noc(C)c1NC(=O)Nc1ccc2c(c1)C(=O)N([C@@H](C)CO)C[C@H](C)[C@@H](CN(C)C)OCCCC[C@H](C)O2 | n | n | x | n | n
Cc1ccc(-c2nn(-c3ccccc3)cc2/C=N/n2c(-c3ccncc3)n[nH]c2=S)cc1 | n | n | n | n | n
COc1ccc(N2C(=O)C(CC(=O)Nc3ccccc3)N(CCc3ccc(OC)c(OC)c3)C2=O)cc1 (stereo not given) | n | 44 | n | n | n
CCOc1ccc(N(C(C)C(=O)Nc2cccnc2)S(C)(=O)=O)cc1 (stereo not given) | n | 43 | n | n | n
Cc1occc1C(=O)N/N=C/c1sc(N2CCOCC2)nc1-c1ccccc1 | n | n | n | n | n
Cc1ccc(S(=O)(=O)N[C@@H]2CCCN(Cc3ccc(OCCO)cc3)C2)cc1 | x | n | x | x | n
CN(C)CC(=O)Nc1ccc2c(c1)[C@@H]1C[C@@H](CC(=O)NCc3ccncc3)O[C@H](CO)[C@@H]1O2 | n | n | n | n | n
CC(C)NC(=O)N(C)C[C@@H]1Oc2ccc(NS(C)(=O)=O)cc2CC(=O)N([C@H](C)CO)C[C@@H]1C | n | n | x | n | n
CSc1nc2ccc(Br)cc2[nH]1 | 15 | n | n | n | n
O=[N+]([O-])c1cccc(S(=O)(=O)N/N=C\c2ccc3c(c2)OCO3)c1 | 20 | n | x | x | n
CC1=C/C(=N\Nc2ccccc2[N+](=O)[O-])CC(C)(C)C1 | 19 | n | n | x | n
COc1ccccc1OCC(=O)NCC1CCCN(C(=O)c2ccccc2C(C)=O)C1 (stereo not given) | 17 | n | n | n | n
CN1[C@H](C(=O)N2CCOCC2)[C@@H](CO)[C@@H]2Cn3c(ccc(/C=C/c4ccccc4)c3=O)[C@@H]21 | n | n | x | n | n
O=C(CNC(=O)c1ccccc1Br)N/N=C\c1cc([N+](=O)[O-])cc(Br)c1O | n | x | n | n | n
Cc1n[nH]c(=O)nc1N/N=C/c1ccco1 | n | 44.1 | n | n | n
CCOC(=O)c1c(C)[nH]c(C)c1C(=O)COC(=O)c1cccc(C)c1O | x | x | x | n | x
O=C(C[C@@H]1CC[C@@H]2[C@H](COC[C@@H](O)CN2Cc2ccccc2F)O1)N[C@H]1CCN(Cc2ccccc2)C1 | n | n | n | n | n
CCS(=O)(=O)Nc1ccc2c(c1)C(=O)N(C)[C@@H]1CC[C@@H](CC(=O)N3CCOCC3)O[C@@H]1CO2 | n | n | n | n | n
O=C(C1CC1)N1CCCCN2[C@@H](CO)[C@@H](c3ccc(-c4cccc(F)c4)cc3)[C@@H]2C1 | x | n | x | n | x
Cc1ccc(S(=O)(=O)Nc2ccc3c(c2)C(=O)N([C@H](C)CO)C[C@@H](C)[C@H](CN(C)C(=O)Nc2ccc(C(F)(F)F)cc2)OCCCC[C@@H](C)O3)cc1 | 16 | n | n | n | n
Cc1ccc(OCCCc2c(C)n[nH]c2C)cc1 | n | n | n | n | n
Cc1ccc(CSc2nc3ccccc3c(=O)[nH]2)cc1 | n | n | x | n | n
CCOC(=O)C1=CCN(S(=O)(=O)c2ccc(C)cc2)C1c1cccc(Br)c1 (stereo not given) | 28.8 | n | n | n | n
CN(CCOC(=O)c1cccc(F)c1)Cc1ccccc1 | n | 43 | n | n | n
CC(=O)c1cccc(NC(=O)C(=O)Nc2cccc3ccccc23)c1 | n | 43 | n | x | n
